Reference: ChEMBL document CHEMBL1134232, “Phenylcyclohexene and phenylcyclohexadiene substituted compounds having retinoid antagonist activity” (Bioorg Med Chem Lett, 2001)

Columns and labels:
[1] = target: T1, Retinoic acid receptor beta (Homo sapiens, UniProt P10826); assay: Antagonist activity of TTNPB (10 nM) function at retinoic acid receptor beta; type: functional
T1 sequence (P10826 whole entry): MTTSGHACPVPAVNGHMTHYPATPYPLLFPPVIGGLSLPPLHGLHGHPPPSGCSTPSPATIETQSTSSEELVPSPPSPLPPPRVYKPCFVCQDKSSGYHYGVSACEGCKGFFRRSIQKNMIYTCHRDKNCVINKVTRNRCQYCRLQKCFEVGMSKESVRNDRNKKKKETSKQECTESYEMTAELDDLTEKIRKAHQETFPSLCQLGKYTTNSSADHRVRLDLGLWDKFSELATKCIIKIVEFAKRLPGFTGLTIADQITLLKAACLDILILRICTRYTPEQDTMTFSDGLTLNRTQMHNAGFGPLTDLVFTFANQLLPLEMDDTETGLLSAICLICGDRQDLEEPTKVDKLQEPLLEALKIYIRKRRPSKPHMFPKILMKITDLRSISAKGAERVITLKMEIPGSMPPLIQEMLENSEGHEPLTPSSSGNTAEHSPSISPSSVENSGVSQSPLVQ
Summary of the method: (§1)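 Transactivation assay run separately at RARα, RARβ and RARγ. Test compound is applied at varying concentrations against 10 nM TTNPB, held constant. Inhibition of TTNPB-driven transcriptional activation is measured, and IC50 is calculated as the half-maximal inhibition concentration.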

[2] = target: T2, Retinoic acid receptor beta (Homo sapiens) (UniProt P10826); assay: Efficacy of TTNPB (10 nM) function at retinoic acid receptor beta (10 uM)
T2 sequence (whole entry): T1 sequence (P10826 whole entry)
Summary of the method: (§2)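 In the RAR transactivation assay with 10 nM TTNPB, efficacy is the percent of TTNPB transcriptional activity antagonized at the highest dose tested (10⁴ nM). Each receptor subtype is tested separately.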

[3] = target: T3, Retinoic acid receptor alpha (Homo sapiens, UniProt P10276); assay: Antagonist activity of TTNPB (10 nM) function at retinoic acid receptor alpha; type: functional; summary of the method: as §1
T3 sequence (P10276 whole entry): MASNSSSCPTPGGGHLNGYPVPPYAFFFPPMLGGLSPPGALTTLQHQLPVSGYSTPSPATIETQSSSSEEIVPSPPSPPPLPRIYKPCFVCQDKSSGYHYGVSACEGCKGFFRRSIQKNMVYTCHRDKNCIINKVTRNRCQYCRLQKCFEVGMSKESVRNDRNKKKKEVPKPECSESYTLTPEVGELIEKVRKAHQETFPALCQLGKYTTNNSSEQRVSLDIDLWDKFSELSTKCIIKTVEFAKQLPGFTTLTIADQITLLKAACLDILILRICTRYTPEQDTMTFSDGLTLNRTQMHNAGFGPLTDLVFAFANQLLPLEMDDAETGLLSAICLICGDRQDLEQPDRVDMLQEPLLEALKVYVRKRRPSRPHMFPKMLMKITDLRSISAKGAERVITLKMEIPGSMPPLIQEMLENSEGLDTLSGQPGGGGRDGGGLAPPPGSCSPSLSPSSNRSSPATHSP

[4] = target: T4, Retinoic acid receptor alpha (Homo sapiens) (UniProt P10276); assay: Efficacy of TTNPB (10 nM) function at retinoic acid receptor alpha, antagonized at highest dose tested (10⁴ nM); summary of the method: as §2
T4 sequence (whole entry): T3 sequence (P10276 whole entry)

[5] = target: T5, Retinoic acid receptor gamma (Homo sapiens) (UniProt P13631); assay: Efficacy of TTNPB (10 nM) function at retinoic acid receptor gamma (10 uM); summary of the method: as §2
T5 sequence (whole entry): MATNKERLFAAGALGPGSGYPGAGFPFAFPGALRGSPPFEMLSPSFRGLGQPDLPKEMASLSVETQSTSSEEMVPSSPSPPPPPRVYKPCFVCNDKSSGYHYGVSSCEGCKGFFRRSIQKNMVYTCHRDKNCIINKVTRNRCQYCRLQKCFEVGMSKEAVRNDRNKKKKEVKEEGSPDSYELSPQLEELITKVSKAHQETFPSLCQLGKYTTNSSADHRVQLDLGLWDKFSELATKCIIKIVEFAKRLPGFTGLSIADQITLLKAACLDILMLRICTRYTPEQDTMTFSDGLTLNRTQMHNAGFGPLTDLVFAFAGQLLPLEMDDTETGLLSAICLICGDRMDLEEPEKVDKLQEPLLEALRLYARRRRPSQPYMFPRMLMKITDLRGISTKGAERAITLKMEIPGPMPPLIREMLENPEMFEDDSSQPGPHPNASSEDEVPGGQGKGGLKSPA

[6] = target: T6, Retinoic acid receptor gamma (Homo sapiens, UniProt P13631); assay: Antagonist activity of TTNPB (10 nM) function at retinoic acid receptor gamma; type: functional; summary of the method: as §1
T6 sequence (P13631 whole entry): T5 sequence (whole entry)

[7] = target: T6, Retinoic acid receptor gamma; assay: Ability to inhibit TTNPB-induced transactivation at retinoic acid receptor gamma
[8] = target: T1, Retinoic acid receptor beta; assay: Binding affinity towards retinoic acid receptor beta was determined using [3H]ATRA (5 nM) as radioligand
[9] = target: T6, Retinoic acid receptor gamma; assay: Binding affinity towards retinoic acid receptor gamma was determined using [3H]ATRA (5 nM) as radioligand
[10] = target: T3, Retinoic acid receptor alpha; assay: Binding affinity towards retinoic acid receptor alpha was determined using [3H]ATRA (5 nM) as radioligand
[11] = target: T3, Retinoic acid receptor alpha; assay: Ability to inhibit TTNPB-induced transactivation at retinoic acid receptor alpha
[12] = target: T1, Retinoic acid receptor beta; assay: Ability to inhibit TTNPB-induced transactivation at retinoic acid receptor beta

SMILES	IC50 [1]	Efficacy [2]	IC50 [3]	Efficacy [4]	Efficacy [5]	IC50 [6]	EC50 [7]	Kd [8]	Kd [9]	Kd [10]	EC50 [11]	EC50 [12]
CC1(C)CCC(C)(C)c2cc(C/C=C/c3ccc(C(=O)O)cc3)ccc21							4 nM	5 nM	26 nM	36 nM	30 nM	8 nM
CC1=C(/C=C/C#Cc2ccc(C(=O)O)cc2)C(C)(C)CCC1								20 nM	190 nM	135 nM	435 nM	7 nM
CC1(C)CCCC(c2ccc(C(C)(C)C)cc2)=C1/C=C/C#Cc1ccc(C(=O)O)cc1		96%		94%	95%			25 nM	331 nM	875 nM		

The next lines start with the values.

IC50 [1]	Efficacy [2]	IC50 [3]	Efficacy [4]	Efficacy [5]	IC50 [6]	EC50 [7]	Kd [8]	Kd [9]	Kd [10]	EC50 [11]	EC50 [12]	SMILES
22 nM	92%	210 nM	93%	96%	5 nM							Cc1ccc(C2=C(/C=C/C#Cc3ccc(C(=O)O)cc3)C(C)(C)CCC2)cc1
	94%		96%	97%			53 nM	31 nM	252 nM			Cc1ccc(C2=CCC(C)(C)C=C2/C=C/C#Cc2ccc(C(=O)O)cc2)cc1
							87 nM	> 1000 nM	> 1000 nM			CC1(C)C=C(/C=C/C#Cc2ccc(C(=O)O)cc2)C(c2ccc(C(C)(C)C)cc2)=CC1
40 nM	96%	220 nM	97%	95%	3 nM							CCc1ccc(C2=C(/C=C/C#Cc3ccc(C(=O)O)cc3)C(C)(C)CCC2)cc1
20 nM	97%	31 nM	91%	98%	3 nM				17 nM			Cc1ccc(C2=CCC(C)(C)c3ccc(C#Cc4ccc(C(=O)O)cc4)cc32)cc1
